The text below walks through data of ChEMBL document CHEMBL1137295, “Discovery of HIV-1 protease inhibitors with picomolar affinities incorporating N-aryl-oxazolidinone-5-carboxamides as novel P2 ligands” (J Med Chem, 2006).

Experiment [1] deals with Human immunodeficiency virus type 1 protease (Human immunodeficiency virus 1, UniProt Q72874, Q7K). As to the kind of experiment: Inhibition of wild type HIV1 protease Q7K mutant. The gist of the method:
(§1)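 Protease desalted into 20 mM sodium acetate pH 5, about 50 nM apparent by A280. Preincubated with inhibitor in DMSO 20-30 min at room temperature. Buffer 0.1 M NaOAc, 1 M NaCl, 1 mM EDTA, 1 mM DTT, 2% DMSO, 1 mg/mL BSA, pH 4.7. Read 340/490 nm, 30 °C, ~10 min. Ki by nonlinear fit of initial velocity versus inhibitor concentration.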

In experiment [2] the target is Human immunodeficiency virus type 1 protease (Human immunodeficiency virus 1, UniProt Q72874, G48V/I54V/L10I/L63P/V82A). As to the kind of experiment: Inhibition of HIV1 protease L10I/G48V/I54V/L63P/V82A mutant. The gist of the method: as §1
In experiment [3] the target is Human immunodeficiency virus type 1 protease (Human immunodeficiency virus 1, UniProt Q72874, D30N/L63P/N88D). In words: Inhibition of HIV1 protease D30N/L63P/N88D mutant. The gist of the method:
as §1

The target of experiment [4] is Human immunodeficiency virus type 1 protease (Human immunodeficiency virus 1, UniProt Q72874, A71V/G73S/I84V/L10I/L63P/L90M). As to the kind of experiment: Inhibition of HIV1 protease L10I/L63P/A71V/G73S/I84V/L90M mutant. The gist of the method:
as §1

On to `CC(C)CN(C[C@@H](O)[C@H](Cc1ccccc1)NC(=O)[C@@H]1CN(c2ccccc2)C(=O)O1)S(=O)(=O)c1ccc(N)cc1`, for which the Ki in experiment [1] came out at 0.53 nM; in experiment [2] it was 2.08 nM; in experiment [3], 0.92 nM; in experiment [4] it was 10.3 nM. `COc1ccc(S(=O)(=O)N(CC(C)C)C[C@@H](O)[C@H](Cc2ccccc2)NC(=O)[C@H]2CN(c3ccccc3)C(=O)O2)cc1`: the Ki in experiment [1] turned out to be 10.7 nM.

Consider `COc1ccc(S(=O)(=O)N(CC(C)C)C[C@@H](O)[C@H](Cc2ccccc2)NC(=O)[C@@H]2CN(c3cccc(F)c3)C(=O)O2)cc1`, for which the Ki stood at 0.083 nM in experiment [1], 3.56 nM in experiment [2], 0.08 nM in experiment [3] and 4.94 nM in experiment [4]. `COc1ccc(S(=O)(=O)N(CC(C)C)C[C@@H](O)[C@H](Cc2ccccc2)NC(=O)[C@@H]2CN(c3ccc(C(C)=O)cc3)C(=O)O2)cc1`: the Ki was found to be 0.78 nM in experiment [2], 0.179 nM in experiment [3] and 1.94 nM in experiment [4]. As to `CC(C)CN(C[C@@H](O)[C@H](Cc1ccccc1)NC(=O)[C@@H]1CN(c2cccc(F)c2)C(=O)O1)S(=O)(=O)c1ccc(N)cc1`, the affinity in experiment [1], expressed as Ki, was 0.17 nM. Still for that read-out and setting: next, `CC(=O)c1ccc(N2C[C@@H](C(=O)N[C@@H](Cc3ccccc3)[C@H](O)CN(CC(C)C)S(=O)(=O)c3ccc(N)cc3)OC2=O)cc1`: 0.184 nM. On the same count and under the same terms, next, `CC(C)CN(C[C@@H](O)[C@H](Cc1ccccc1)NC(=O)[C@@H]1CN(c2ccc(F)c(F)c2)C(=O)O1)S(=O)(=O)c1ccc2c(c1)OCO2`: 0.085 nM. As to `CC(=O)c1cccc(N2C[C@@H](C(=O)N[C@@H](Cc3ccccc3)[C@H](O)CN(CC(C)C)S(=O)(=O)c3ccc4c(c3)OCO4)OC2=O)c1`, the Ki was 0.006 nM in experiment [1], 0.72 nM in experiment [2], 0.235 nM in experiment [3] and 3.51 nM in experiment [4]. In the case of `CC(=O)c1cccc(N2C[C@@H](C(=O)N[C@@H](Cc3ccccc3)[C@H](O)CN(CC(C)C)S(=O)(=O)c3ccc(OC(F)(F)F)cc3)OC2=O)c1`, the affinity in experiment [1] corresponds to a Ki of 2 nM.

In experiment [1], `COc1cccc(S(=O)(=O)N(Cc2cccs2)C[C@@H](O)[C@H](Cc2ccccc2)NC(=O)[C@@H]2CN(c3ccc(C(C)=O)cc3)C(=O)O2)c1` had a Ki of 29.5 nM.

With `COc1ccc(S(=O)(=O)N(CC2CC2)C[C@@H](O)[C@H](Cc2ccccc2)NC(=O)[C@@H]2CN(c3ccc(C(C)=O)cc3)C(=O)O2)cc1`, the Ki in experiment [1] was found to be 0.8 nM.

Molecule `COc1cccc(S(=O)(=O)N(Cc2cccs2)C[C@@H](O)[C@H](Cc2ccccc2)NC(=O)[C@@H]2CN(c3cccc(F)c3)C(=O)O2)c1` returned a Ki in experiment [1] of 189 nM. On the same count and under the same terms, next, `CC(=O)c1cccc(N2C[C@@H](C(=O)N[C@@H](Cc3ccccc3)[C@H](O)CN(CC(C)C)S(=O)(=O)c3ccc(N)cc3)OC2=O)c1`: 0.032 nM; `CC(C)CN(C[C@@H](O)[C@H](Cc1ccccc1)NC(=O)[C@@H]1CN(c2cccc(F)c2)C(=O)O1)S(=O)(=O)c1ccc2c(c1)OCO2`: 0.107 nM. Still for that read-out and setting: next, `COc1ccc(S(=O)(=O)N(CC(C)C)C[C@@H](O)[C@H](Cc2ccccc2)NC(=O)[C@@H]2CN(c3cccc(F)c3)C(=O)O2)cc1F`: 0.07 nM. In turn, `COc1cccc(S(=O)(=O)N(CC(C)C)C[C@@H](O)[C@H](Cc2ccccc2)NC(=O)[C@@H]2CN(c3ccccc3)C(=O)O2)c1` showed a Ki in experiment [1] of 3.8 nM. `COc1cccc(S(=O)(=O)N(Cc2cccs2)C[C@@H](O)[C@H](Cc2ccccc2)NC(=O)[C@@H]2CN(c3ccccc3)C(=O)O2)c1` came in with a Ki in experiment [1] of 239 nM.

In turn, `CC(=O)c1ccc(N2C[C@@H](C(=O)N[C@@H](Cc3ccccc3)[C@H](O)CN(Cc3cccs3)S(=O)(=O)c3cc(F)c(F)cc3F)OC2=O)cc1` came in with a Ki in experiment [1] of 168 nM. The same measure, in the same setting: next, `CC(C)CN(C[C@@H](O)[C@H](Cc1ccccc1)NC(=O)[C@@H]1CN(c2cccc(C(F)(F)F)c2)C(=O)O1)S(=O)(=O)c1ccc2c(c1)OCO2`: 0.016 nM.

`CC(C)CN(C[C@@H](O)[C@H](Cc1ccccc1)NC(=O)[C@@H]1CN(c2ccc(F)c(F)c2)C(=O)O1)S(=O)(=O)c1ccc(N)cc1` came in with a Ki in experiment [1] of 0.23 nM.

In experiment [1], `CC(C)CN(C[C@@H](O)[C@H](Cc1ccccc1)NC(=O)[C@H]1CN(c2ccccc2)C(=O)O1)S(=O)(=O)c1ccc(N)cc1` gave a Ki of 37.4 nM. Still for that read-out and setting: next, `O=C(N[C@@H](Cc1ccccc1)[C@H](O)CN(Cc1cccs1)S(=O)(=O)c1cc(F)c(F)cc1F)[C@@H]1CN(c2cccc(F)c2)C(=O)O1`: 160 nM; `COc1ccc(S(=O)(=O)N(CC(C)C)C[C@@H](O)[C@H](Cc2ccccc2)NC(=O)[C@@H]2CN(c3cccc(C(F)(F)F)c3)C(=O)O2)cc1`: 0.006 nM; `COc1ccc(S(=O)(=O)N(CC(C)C)C[C@@H](O)[C@H](Cc2ccccc2)NC(=O)[C@@H]2CN(c3ccccc3)C(=O)O2)cc1`: 0.1 nM. `COc1ccc(S(=O)(=O)N(CC(C)C)C[C@@H](O)[C@H](Cc2ccccc2)NC(=O)[C@@H]2CN(c3ccc(F)c(F)c3)C(=O)O2)cc1`: the Ki in experiment [1] came out at 0.066 nM; in experiment [2], 1.18 nM; in experiment [3], 0.152 nM; in experiment [4], 8.69 nM. Take `COc1ccc(S(=O)(=O)N(CC(C)C)C[C@@H](O)[C@H](Cc2ccccc2)NC(=O)[C@@H]2CN(c3cccc(C(C)=O)c3)C(=O)O2)cc1`: the Ki was 0.16 nM in experiment [2], 0.039 nM in experiment [3] and 3.36 nM in experiment [4]. In turn, `COc1ccc(S(=O)(=O)N(CC(C)C)C[C@@H](O)[C@H](Cc2ccccc2)NC(=O)[C@@H]2CN(c3cccc(OC)c3)C(=O)O2)cc1` displayed a Ki in experiment [1] of 0.045 nM. As to `CC(C)CN(C[C@@H](O)[C@H](Cc1ccccc1)NC(=O)[C@@H]1CN(c2cccc(C(F)(F)F)c2)C(=O)O1)S(=O)(=O)c1ccc(N)cc1`, the Ki came to 0.042 nM in experiment [1], 4.42 nM in experiment [2], 0.36 nM in experiment [3] and 12.3 nM in experiment [4]. Regarding `COc1ccc(S(=O)(=O)N(CC(C)C)C[C@@H](O)[C@H](Cc2ccccc2)NC(=O)[C@@H]2CN(c3ccc(C(C)=O)cc3)C(=O)O2)cc1F`, the Ki in experiment [1] worked out at 0.08 nM. Still for that read-out and setting: as for `CC(=O)c1ccc(N2C[C@@H](C(=O)N[C@@H](Cc3ccccc3)[C@H](O)CN(CC(C)C)S(=O)(=O)c3ccc4c(c3)OCO4)OC2=O)cc1`, the figure is 0.016 nM; as for `COc1ccc(S(=O)(=O)N(CC(C)C)C[C@@H](O)[C@H](Cc2ccccc2)NC(=O)[C@@H]2CN(c3cccc(C(F)(F)F)c3)C(=O)O2)cc1F`, 0.072 nM; as for `O=C(N[C@@H](Cc1ccccc1)[C@H](O)CN(Cc1cccs1)S(=O)(=O)c1cc(F)c(F)cc1F)[C@@H]1CN(c2ccccc2)C(=O)O1`, 170 nM. The same measure, in the same setting: as for `COc1ccc(S(=O)(=O)N(CC2CC2)C[C@@H](O)[C@H](Cc2ccccc2)NC(=O)[C@@H]2CN(c3cccc(F)c3)C(=O)O2)cc1`, the figure is 0.257 nM. Take `COc1ccc(S(=O)(=O)N(CC(C)C)C[C@@H](O)[C@H](Cc2ccccc2)NC(=O)[C@@H]2CN(c3ccc(F)c(F)c3)C(=O)O2)cc1F`: the Ki in experiment [1] was found to be 0.343 nM. Same read-out and setting: as for `CC(C)CN(C[C@@H](O)[C@H](Cc1ccccc1)NC(=O)[C@@H]1CN(c2cccc(C(F)(F)F)c2)C(=O)O1)S(=O)(=O)c1ccc(OC(F)(F)F)cc1`, the figure is 10 nM; as for `COc1cccc(S(=O)(=O)N(CC(C)C)C[C@@H](O)[C@H](Cc2ccccc2)NC(=O)[C@@H]2CN(c3ccc(C(C)=O)cc3)C(=O)O2)c1`, 0.84 nM; as for `COc1ccc(S(=O)(=O)N(CC2CC2)C[C@@H](O)[C@H](Cc2ccccc2)NC(=O)[C@@H]2CN(c3ccc(F)c(F)c3)C(=O)O2)cc1`, 0.58 nM. On the same count and under the same terms, as for `COc1cccc(S(=O)(=O)N(CC2CCCO2)C[C@@H](O)[C@H](Cc2ccccc2)NC(=O)[C@@H]2CN(c3ccccc3)C(=O)O2)c1` (single isomer, unassigned), the figure is 42 nM.

Take `COc1cccc(S(=O)(=O)N(CC2CCCO2)C[C@@H](O)[C@H](Cc2ccccc2)NC(=O)[C@@H]2CN(c3cccc(F)c3)C(=O)O2)c1` (single isomer, unassigned): the Ki in experiment [1] came to 150 nM.

Broadly, the Ki is the dissociation constant of the complex between target and ligand, obtained from inhibition or displacement. A higher Ki goes with a looser hold on the target.
